# Results: ChEMBL document CHEMBL3286151, “Biological activities of novel pyrazolyl hydroxamic acid derivatives against human lung cancer cell line A549” (Eur J Med Chem, 2014)
# Calls of active or inactive are those of the source. The calls are words filed in the database; no cut-off is given here.
# Experiments:
# A549 [1] = assay: Cytotoxicity against human A549 cells assessed as growth inhibition at 1 to 10 uM by sulforhodamine B assay; assay type: functional, cell-based; conditions: TDE = time-dependent effect
# Procedure, shortened: (§1)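 A549 cells seeded 24 h in RPMI-1640 with 10% bovine calf serum, then exposed in 1% serum medium to 1, 5 and 10 µM for 24 h and 48 h. 0.1% DMSO served as control and 5-FU as positive control. Viability by SRB staining, absorbance 540 nm, calculated relative to DMSO control. Mean ± SEM, n = 3, Student's t-test.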
# A549 [2] = assay: Cell cycle arrest in human A549 cells assessed as accumulation at S phase at 10 uM after 48 hrs by propidium iodide staining-based flow cytometric analysis (reference value: 35.18%); assay type: functional
# A549 [3] = assay: Cytotoxicity against human A549 cells assessed as growth inhibition at 1 to 10 uM after 48 hrs by sulforhodamine B assay relative to control; assay type: functional; procedure, shortened: as §1
# A549 [4] = assay: Cell cycle arrest in human A549 cells assessed as accumulation at G2 phase at 10 uM after 48 hrs by propidium iodide staining-based flow cytometric analysis (reference value: 10.32%); assay type: functional
# A549 [5] = assay: Induction of apoptosis in human A549 cells assessed as appearance of apoptotic bodies at 10 uM after 48 hrs by Hoechst 33258 staining-based fluorescence microscopic analysis; assay type: functional, cell-based
# Procedure, shortened: (§2)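 A549 cells seeded 24 h, then treated at 10 µM for 48 h in 1% serum RPMI-1640 against a 0.1% DMSO control. Fixed in 4% paraformaldehyde for 10 min at room temperature and stained with Hoechst 33258 (2 µg/mL) for 20 min. Nuclear morphology was scored by fluorescence microscopy at 200×.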
# A549 [6] = assay: Induction of autophagy in human A549 cells assessed as accumulation of acidic vesicles at 10 uM after 48 hrs by acridine orange staining-based fluorescence microscopic analysis; assay type: functional, cell-based
# Procedure, shortened: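 Acidic vesicles in A549 cells after 10 µM exposure for 48 h. Cells stained with acridine orange (100 µg/mL) for 1 min at room temperature, then imaged by fluorescence microscopy at 200×.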
# A549 [7] = assay: Induction of necrosis in human A549 cells at 10 uM after 48 hrs by LDH assay; assay type: functional, cell-based
# Procedure, shortened: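 Necrosis read-out: A549 cells exposed to 10 µM or 0.1% DMSO control for 48 h. Culture medium was collected and LDH activity measured with a commercial kit. Mean ± SEM, n = 3, Student's t-test.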
# A549 [8] = assay: Induction of autophagosome formation in human A549 cells assessed as LC3-2 to LC3-1 ratio at 5 to 10 uM after 24 hrs by Western blotting analysis; assay type: functional, cell-based
# A549 [9] = assay: Cytotoxicity against human A549 cells assessed as growth inhibition after 24 to 48 hrs by sulforhodamine B assay; assay type: functional, cell-based; procedure, shortened: as §1
# A549 [10] = assay: Induction of autophagosome formation in human A549 cells assessed as conversion of LC3-1 to LC3-2 at 5 to 10 uM after 24 hrs by Western blotting analysis; assay type: functional, cell-based
# A549 [11] = assay: Induction of autophagic flux in human A549 cells assessed as decrease in p62 protein level at 5 to 10 uM after 24 hrs by Western blotting analysis; assay type: functional, cell-based
# A549 [12] = assay: Cell cycle arrest in human A549 cells assessed as accumulation at G2/G1 phase at 10 uM after 48 hrs by propidium iodide staining-based flow cytometric analysis (reference value: 1.91%); assay type: functional
# A549 [13] = assay: Induction of apoptosis in human A549 cells assessed as nuclear fragmentation at 10 uM after 48 hrs by Hoechst 33258 staining-based fluorescence microscopic analysis; assay type: functional, cell-based; procedure, shortened: as §2
# A549 [14] = assay: Induction of autophagosome formation in human A549 cells assessed as increase in LC3-2 protein level at 5 to 10 uM after 24 hrs by Western blotting analysis; assay type: functional, cell-based
# A549 [15] = assay: Induction of apoptosis in human A549 cells assessed as chromatin condensation at 10 uM after 48 hrs by Hoechst 33258 staining-based fluorescence microscopic analysis; assay type: functional, cell-based; procedure, shortened: as §2
# A549 [16] = assay: Cell cycle arrest in human A549 cells assessed as accumulation at G1 phase at 10 uM after 48 hrs by propidium iodide staining-based flow cytometric analysis (reference value: 54.5%); assay type: functional
SMILES,growth inhibition (GI) (A549 [1]),Activity (A549 [2]),growth inhibition (GI) (A549 [3]),Activity (A549 [4]),Activity (A549 [5]),Activity (A549 [6]),Activity (A549 [7]),Activity (A549 [8]),IC50 (A549 [9]),growth inhibition (GI) (A549 [9]),Activity (A549 [10]),Activity (A549 [11]),Activity (A549 [12]),Activity (A549 [13]),Activity (A549 [14]),Activity (A549 [15]),Activity (A549 [16])
O=C(NO)c1cc(-c2ccc(Cl)cc2)nn1Cc1ccc(Cl)nc1,tde,28.09%,<=70%,0%,inactive,Active,inactive,Active,4.21 µM,Dose-dependent effect,Active,Active,1.84%,inactive,Active,inactive,71.91%
COc1ccc(-c2cc(C(=O)NO)n(Cc3ccc(C(C)(C)C)cc3)n2)cc1,tde,–,<=70%,–,inactive,Active,Active,–,2.56 µM,Dose-dependent effect,–,–,–,inactive,–,inactive,–
O=C(NO)c1cc(-c2ccccc2)nn1Cc1ccccc1,tde,–,–,–,inactive,Active,inactive,–,5.6 µM,Dose-dependent effect,–,–,–,inactive,–,inactive,–
COc1ccc(-c2cc(C(=O)NO)n(Cc3ccc(Cl)nc3)n2)cc1,tde,–,–,–,inactive,Active,Active,–,8.56 µM,Dose-dependent effect,–,–,–,inactive,–,inactive,–
COc1ccc(-c2cc(C(=O)NO)n(Cc3ccc([N+](=O)[O-])cc3)n2)cc1,tde,–,–,–,inactive,Active,inactive,–,7.11 µM,Dose-dependent effect,–,–,–,inactive,–,inactive,–
O=c1[nH]cc(F)c(=O)[nH]1 [FLUOROURACIL],–,–,–,–,–,–,–,–,1.65 µM,–,–,–,–,–,–,–,–
O=C(NO)c1cc(-c2ccccc2)nn1Cc1ccc([N+](=O)[O-])cc1,tde,–,–,–,inactive,Active,inactive,–,6 µM,Dose-dependent effect,–,–,–,inactive,–,inactive,–
O=C(NO)c1cc(-c2ccc(Cl)cc2)nn1Cc1ccc([N+](=O)[O-])cc1,tde,–,–,–,inactive,Active,inactive,–,7.78 µM,Dose-dependent effect,–,–,–,inactive,–,inactive,–
O=C(NO)c1cc(-c2ccc(Cl)cc2)nn1Cc1ccccc1,tde,–,–,–,inactive,Active,inactive,–,4.44 µM,Dose-dependent effect,–,–,–,inactive,–,inactive,–
COc1ccc(-c2cc(C(=O)NO)n(Cc3ccccc3)n2)cc1,tde,–,–,–,inactive,Active,inactive,–,6.77 µM,Dose-dependent effect,–,–,–,inactive,–,inactive,–
O=C(NO)c1cc(-c2ccccc2)nn1Cc1ccc(Cl)nc1,tde,–,–,–,inactive,Active,inactive,–,8.5 µM,Dose-dependent effect,–,–,–,inactive,–,inactive,–
CC(C)(C)c1ccc(Cn2nc(-c3ccccc3)cc2C(=O)NO)cc1,tde,24.87%,<=70%,2.32%,inactive,Active,inactive,Active,1.72 µM,Dose-dependent effect,Active,Active,1.8%,inactive,Active,inactive,72.8%
CC(C)(C)c1ccc(Cn2nc(-c3ccc(Cl)cc3)cc2C(=O)NO)cc1,tde,21.27%,<=70%,0%,inactive,Active,inactive,Active,1.82 µM,Dose-dependent effect,Active,Active,1.96%,inactive,Active,inactive,78.73%
